Bioassay records from PubChem.
A selection: hits, their analogues and other compounds. The true share with any hit is near 5.9%.
IDH1 R132H inh = IDH1 R132H (human) inhibition; O75874; IDH1 R132H reductase, diaphorase/resazurin fluorescence, 60 min; inhibition, % at 10 µM; actives 0.18% (n = 70,000); in the data active = inhibition above about 34%; inconclusive = no clear call, values can overlap the other calls; inactive = below about 11%;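 also: 0% = DMSO and 100% = no enzyme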
Pf Dd2 inh = blocks growth of Plasmodium falciparum Dd2 parasites; P. falciparum Dd2 growth, SYBR Green, 72 h; hits give low values; activity change, % at 10 µM; actives 2.3% (n = 94,000); AID 1159554; in the data active = activity change below about -80%; inconclusive = no clear call, values can overlap the other calls
KDM4C inh = KDM4C (human) demethylase inhibition; Q9H3R0; GST-KDM4C 2-372, H3K9me3 peptide, LANCE TR-FRET; inhibition, % at 12.5 µM; actives 0.15% (n = 96,000); AID 720574;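 active = mean replicate inhibition above about 25%, with at least 55% of replicates also reaching it, limit read from the data, passing the limit was not always enough; inconclusive = only one of those two conditions met; inactive = neither condition met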
Target sequence (Q9H3R0 2-372 limits assumed): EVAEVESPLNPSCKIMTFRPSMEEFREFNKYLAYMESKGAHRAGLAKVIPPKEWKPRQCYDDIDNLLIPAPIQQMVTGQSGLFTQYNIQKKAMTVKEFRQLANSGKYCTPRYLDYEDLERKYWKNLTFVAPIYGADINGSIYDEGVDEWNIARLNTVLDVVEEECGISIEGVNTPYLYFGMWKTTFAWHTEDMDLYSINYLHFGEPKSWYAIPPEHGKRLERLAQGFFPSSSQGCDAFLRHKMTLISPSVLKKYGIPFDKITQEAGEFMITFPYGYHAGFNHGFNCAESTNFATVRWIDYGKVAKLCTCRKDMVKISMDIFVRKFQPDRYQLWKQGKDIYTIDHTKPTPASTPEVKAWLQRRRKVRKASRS
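Material: N-terminal GST-fused human GASC-1 (KDM4C) fragment, residues 2-372. Input: 10 nM enzyme. Incubation: enzyme reaction 30 min, then detection 60 min, both room temperature. Doses: one test concentration per compound. Read-out basis: inhibition from TR-FRET ratio decrease. Detection: LANCE TR-FRET, excitation 340 nm, emissions 618 and 671 nm.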
T cruzi growth-1 = blocks T. cruzi growth in NIH3T3 culture; AID 624255; actives 5.9% (n = 77,000); T. cruzi beta-gal in NIH3T3, GalScreen luminescence, 90 h; inhibition, % at 8.34 µM;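 active = mean inhibition above about 93%, with at least 55% of replicates each passing it, limit read from the data, passing the limit was not always enough; inconclusive = only one of those two conditions holds; inactive = neither condition holds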
T cruzi growth-2 = blocks T. cruzi growth in NIH3T3 host cells. shares compounds with T cruzi growth-1. inhibition, % at 8.35 µM. T. cruzi beta-gal in NIH3T3, GalScreen luminescence, 90 h. actives 72% (n = 5,600);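 active = mean replicate inhibition above about 95% and at least 55% of replicates individually reaching it, limit read from the data; inconclusive = only one of the two criteria is met; inactive = neither criterion is met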
T cruzi growth-3 = inhibitors of T. cruzi proliferation; inhibition, % at 2.09 µM; AID 651740; shares compounds with T cruzi growth-1; T. cruzi beta-gal in NIH3T3, GalScreen luminescence, 90 h; actives 21% (n = 5,600);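 active = mean inhibition above about 95%, with at least 55% of replicates also reaching it, limit read from the data; inconclusive = meets just one of the two conditions; inactive = meets neither condition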;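 also: plate controls were neutral control median for no effect and positive control median for full effect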
3T3 cytotox = cytotoxicity in mouse NIH/3T3 fibroblasts; shares compounds with T cruzi growth-1; actives 14% (n = 5,600); NIH/3T3 viability, CellTiter-Glo ATP luminescence, 90 h; cytotoxicity (signal decrease), % at 8.35 µM; AID 651742;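 active = mean signal decrease across replicates above about 35% based on untreated-well scatter, with enough replicates individually passing, limit read from the data; inconclusive = no rule stated though some were filed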;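 also: 0% = median of neutral control wells and 100% = median of positive control wells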
NIH3T3 tox 2 = cytotoxicity in mouse NIH/3T3 fibroblasts; shares compounds with T cruzi growth-1; NIH/3T3 viability, CellTiter-Glo ATP luminescence, 90 h; inhibition, % at 24.9 µM; actives 56% (n = 5,600);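 active = mean loss of cell viability signal at or above a set limit, and enough replicates individually reaching it; inconclusive = meets only the mean limit or only the replicate share; inactive = meets neither condition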;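 also: 0% = median of neutral control wells and 100% = median of positive control wells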
Active calls of the source: *; u = inconclusive; x = not tested or not shown; ! = a repeat was not active.

SMILES	IDH1 R132H inh	Pf Dd2 inh	KDM4C inh	T cruzi growth-1	T cruzi growth-2	T cruzi growth-3	3T3 cytotox	NIH3T3 tox 2
CNC[C@@H]1Oc2c(NS(=O)(=O)c3ccc(F)cc3)cccc2C(=O)N([C@H](C)CO)C[C@@H]1C	x	10	2	-4	x	x	x	x
C[C@@H]1CN([C@H](C)CO)C(=O)c2cc(NS(=O)(=O)c3cn(C)cn3)ccc2O[C@@H](C)CCCCO[C@@H]1CN(C)S(=O)(=O)c1cccs1	x	27	-1	x	x	x	x	x
C[C@@H]1CN([C@H](C)CO)S(=O)(=O)c2ccc(-c3ccc(C#N)cc3)cc2O[C@H]1CN(C)C(=O)Nc1cc(F)ccc1F	x	-56	15	109*!	78	53	81*	83*
CCc1cnc(N2[C@H](C#N)[C@@H](c3ccc(-c4cccc(F)c4)cc3)[C@@H]2CO)s1	x	-22	-2	u	104*	52	-4	100*
COc1ccc(S(=O)(=O)N(C)C[C@H]2Oc3c(NS(=O)(=O)c4ccccc4)cccc3C(=O)N([C@H](C)CO)C[C@@H]2C)cc1	2	14	0	19	x	x	x	x
CCc1cnc(N2[C@@H](C#N)[C@@H](c3ccccc3C3=CCCC3)[C@@H]2CO)s1	x	13	-2	x	x	x	x	x
COc1ccc(CN(C)C[C@H]2OCCCC[C@H](C)Oc3ccc(NC(=O)Nc4ccc(F)cc4)cc3C(=O)N([C@H](C)CO)C[C@@H]2C)cc1	1	-2	-1	44	x	x	x	x
CC(C)CC#Cc1ccc2c(c1)O[C@H](CN(C)Cc1cccnc1)[C@@H](C)CN([C@@H](C)CO)S2(=O)=O	22	x	1	100*	93	102*	13	104*
C[C@@H]1CN([C@H](C)CO)C(=O)c2cc(NS(=O)(=O)c3ccc(Cl)cc3)ccc2O[C@@H](C)CCCCO[C@H]1CN(C)S(=O)(=O)c1ccc(F)cc1	1	-53	0	103*	100*	110*	8	-9
COc1ccccc1C#Cc1ccc([C@@H]2[C@@H](CO)N3CCCCN(C(=O)C4CCC4)C[C@H]23)cc1	x	-1	0	88	x	x	x	x
CCCN(C)C[C@@H]1Oc2cc(C#Cc3ccccc3F)ccc2S(=O)(=O)N([C@@H](C)CO)C[C@@H]1C	0	-76	0	u	112*	89	23	106*
N#C[C@H]1[C@@H](c2ccc(C#CC3CC3)cc2)[C@@H](CO)N1S(=O)(=O)c1ccccc1	x	-13	5	96*	107*	63	-7	36*
COc1ccc(CN(C)C[C@@H]2OCCCC[C@@H](C)Oc3ccc(NS(=O)(=O)c4ccc(Cl)cc4)cc3C(=O)N([C@H](C)CO)C[C@H]2C)cc1	0	-56	-1	u	105*	84	27	103*
C[C@H](CO)N1C[C@H](C)[C@@H](CN(C)C)OCc2ccccc2-c2c(n(C)c3ccccc23)C1=O	0	-23	2	u	12	25	-4	13
O=C(N[C@@H]1C=C[C@H](CC(=O)N2CCc3ccccc3C2)O[C@@H]1CO)C1CCC1	x	28	4	x	x	x	x	x
CCCC#Cc1ccc2c(c1)O[C@H](CN(C)C(=O)c1ccccc1)[C@H](C)CN([C@@H](C)CO)S2(=O)=O	-2	-53	-1	96*	102*	77	-3	26*
COc1ccc(S(=O)(=O)N(C)C[C@H]2Oc3ccc(NC(=O)Cn4cnnn4)cc3C(=O)N([C@@H](C)CO)C[C@@H]2C)cc1	-1	-25	0	100*	-13	-14	-6	14
Cc1ccc(S(=O)(=O)N(C)C[C@H]2Oc3cc(C4=CCCC4)ccc3S(=O)(=O)N([C@H](C)CO)C[C@H]2C)cc1	0	-22	2	x	x	x	x	x
C[C@@H]1CCCCO[C@H](CN(C)S(=O)(=O)c2ccc(Cl)cc2)[C@H](C)CN([C@H](C)CO)C(=O)c2cc(NC(=O)c3ccncc3)ccc2O1	x	-60	0	101*	100*	65	38*	20
